Results from ChEMBL document CHEMBL1153493, “The marine natural-derived inhibitors of glycogen synthase kinase-3beta phenylmethylene hydantoins: In vitro and in vivo activities and pharmacophore modeling” (Bioorg Med Chem, 2009).

Molecular target: Glycogen synthase kinase-3 beta (Homo sapiens, UniProt P49841)
Experiment: Inhibition of recombinant GSK3-beta by ELISA

Chain of Glycogen synthase kinase-3 beta (P49841 whole entry): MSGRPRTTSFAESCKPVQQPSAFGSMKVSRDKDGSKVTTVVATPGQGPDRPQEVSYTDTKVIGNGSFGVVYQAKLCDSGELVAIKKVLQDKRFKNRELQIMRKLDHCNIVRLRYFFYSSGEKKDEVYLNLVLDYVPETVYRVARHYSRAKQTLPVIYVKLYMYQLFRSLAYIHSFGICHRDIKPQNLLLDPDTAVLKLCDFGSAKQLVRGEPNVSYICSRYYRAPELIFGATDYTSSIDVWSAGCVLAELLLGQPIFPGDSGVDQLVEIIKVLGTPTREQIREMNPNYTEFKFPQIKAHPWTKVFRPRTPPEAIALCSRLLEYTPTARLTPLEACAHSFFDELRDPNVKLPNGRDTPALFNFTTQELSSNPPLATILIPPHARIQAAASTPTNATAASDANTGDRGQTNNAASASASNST

SMILES	IC50
O[C@]12C=C(c3nccc4c3[nH]c3ccccc34)[C@@H]3CCN(CCCC/C=C\CC1)C[C@@]31C[C@@H]3/C=C\CCCCN3[C@H]12 [MANZAMINE A]	12.3 µM
O=C1NC(=O)/C(=C/c2ccc(O)cc2)N1 [4-HYDROXYPHENYLMETHYLENE HYDANTOIN]	13.7 µM
O=C1NC(=O)/C(=C/c2ccc(-c3cccs3)cc2)N1	13.5 µM
CCN(CC)c1ccc(/C=C2\NC(=O)NC2=O)cc1	4.2 µM
CCSc1ccc(/C=C2\NC(=O)NC2=O)cc1	7.8 µM
CSc1ccc(/C=C2\NC(=O)NC2=O)cc1	6.9 µM
O=C1NC(=O)/C(=C/c2ccc(Cl)cc2)N1	18.2 µM
O=C1NC(=O)/C(=C/c2ccc(-c3ccsc3)cc2)N1	6.4 µM

Tested on: Rattus norvegicus
Experiment: Antihyperglycemic activity in ip dosed Sprague-Dawley rat assessed as increase liver glycogen
Assay type: functional, organism-based
How it was run: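 Female Sprague Dawley rats, six weeks old, about 200 g. Food and water removed 6 h before a single ip injection of 5, 15 or 25 mg/kg as the sodium salt in PBS pH 7.2, 0.5 mL/rat. PBS vehicle control, n=3 per group. Liver homogenized in 5% TCA, glycogen precipitated with ethanol, measured with anthrone at 620 nm. Mean ± SEM.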

SMILES	Activity
CCN(CC)c1ccc(/C=C2\NC(=O)NC2=O)cc1	Dose-dependent effect
